pIC50: −log10 of the molar value.
Assays:
[1] = molecular target: Receptor tyrosine-protein kinase erbB-2 (Homo sapiens, UniProt P04626); test: Inhibition of recombinant human ERBB2 (676 to 1255 residues) using poly(Glu:Tyr) as substrate incubated for 40 mins in presence of [gamma-33P-ATP] by radiometric scintillation assay
How it was run: (§1)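 Eurofins radiometric enzymatic assay with ATP at Km for each kinase. IC50 was derived from a 9-point dose–response curve run in duplicate.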

[2] = Kinetic solubility of compound in PBS at pH 7.4 incubated for 24 hrs by chemiluminscent nitrogen detection method; format: physicochemical; details: buffer, pH 7.4, 24 h
How it was run: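 Filtrates were quantified by total chemiluminescent nitrogen determination against a calibration curve, with correction for background nitrogen from DMSO and medium.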

[3] = Inhibition of human TTBK1 (1 to 479 residues) using Casein as substrate measured after 40 mins in presence of [gamma33P]ATP by scintillation counting method
How it was run: (§2)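 Eurofins radiometric kinase assay run at ATP equal to Km for each kinase. 9-point dose–response in duplicate gives the IC50.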

[4] = molecular target: T1, Macrophage colony-stimulating factor 1 receptor (Homo sapiens, UniProt P07333); test: Inhibition of NanoLuc-fused CSF1R (unknown origin) expressed in HEK293 cells incubated for 2 hrs by NanoBRET assay; format: cell-based
T1 sequence (P07333 whole entry, the tested form may be a part): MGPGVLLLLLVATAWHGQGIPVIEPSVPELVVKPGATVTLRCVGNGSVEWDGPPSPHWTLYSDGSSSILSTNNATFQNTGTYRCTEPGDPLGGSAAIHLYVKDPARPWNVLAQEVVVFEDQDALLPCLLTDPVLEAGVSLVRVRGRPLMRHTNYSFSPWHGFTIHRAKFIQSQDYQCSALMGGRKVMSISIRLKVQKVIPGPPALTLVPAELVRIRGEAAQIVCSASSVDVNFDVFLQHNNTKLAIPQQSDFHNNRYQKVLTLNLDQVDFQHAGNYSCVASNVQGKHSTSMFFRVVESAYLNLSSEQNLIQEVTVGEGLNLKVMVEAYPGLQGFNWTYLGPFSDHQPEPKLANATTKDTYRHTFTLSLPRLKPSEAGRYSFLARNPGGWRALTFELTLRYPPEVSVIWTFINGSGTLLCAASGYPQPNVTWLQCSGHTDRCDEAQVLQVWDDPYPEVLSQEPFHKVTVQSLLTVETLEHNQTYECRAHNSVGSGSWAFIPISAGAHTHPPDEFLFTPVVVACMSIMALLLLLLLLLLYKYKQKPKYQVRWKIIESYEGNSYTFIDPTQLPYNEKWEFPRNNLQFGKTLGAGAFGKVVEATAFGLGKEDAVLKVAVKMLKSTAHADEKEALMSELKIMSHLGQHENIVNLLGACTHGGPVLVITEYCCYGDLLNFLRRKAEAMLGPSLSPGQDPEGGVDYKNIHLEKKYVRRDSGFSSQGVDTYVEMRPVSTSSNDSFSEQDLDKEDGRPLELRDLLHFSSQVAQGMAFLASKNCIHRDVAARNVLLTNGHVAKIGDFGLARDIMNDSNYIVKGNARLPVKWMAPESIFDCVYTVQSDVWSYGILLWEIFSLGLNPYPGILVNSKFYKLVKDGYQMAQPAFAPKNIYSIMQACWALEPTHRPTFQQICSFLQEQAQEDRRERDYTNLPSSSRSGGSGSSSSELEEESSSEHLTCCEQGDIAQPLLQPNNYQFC

[5] = molecular target: T2, Serine/threonine-protein kinase TBK1 (Homo sapiens, UniProt Q9UHD2); test: Displacement of tracer K5 from NLuc fused TBK1 (unknown origin) expressed in HEK293 cells by NanoBRET assay; format: cell-based
T2 sequence (Q9UHD2 whole entry): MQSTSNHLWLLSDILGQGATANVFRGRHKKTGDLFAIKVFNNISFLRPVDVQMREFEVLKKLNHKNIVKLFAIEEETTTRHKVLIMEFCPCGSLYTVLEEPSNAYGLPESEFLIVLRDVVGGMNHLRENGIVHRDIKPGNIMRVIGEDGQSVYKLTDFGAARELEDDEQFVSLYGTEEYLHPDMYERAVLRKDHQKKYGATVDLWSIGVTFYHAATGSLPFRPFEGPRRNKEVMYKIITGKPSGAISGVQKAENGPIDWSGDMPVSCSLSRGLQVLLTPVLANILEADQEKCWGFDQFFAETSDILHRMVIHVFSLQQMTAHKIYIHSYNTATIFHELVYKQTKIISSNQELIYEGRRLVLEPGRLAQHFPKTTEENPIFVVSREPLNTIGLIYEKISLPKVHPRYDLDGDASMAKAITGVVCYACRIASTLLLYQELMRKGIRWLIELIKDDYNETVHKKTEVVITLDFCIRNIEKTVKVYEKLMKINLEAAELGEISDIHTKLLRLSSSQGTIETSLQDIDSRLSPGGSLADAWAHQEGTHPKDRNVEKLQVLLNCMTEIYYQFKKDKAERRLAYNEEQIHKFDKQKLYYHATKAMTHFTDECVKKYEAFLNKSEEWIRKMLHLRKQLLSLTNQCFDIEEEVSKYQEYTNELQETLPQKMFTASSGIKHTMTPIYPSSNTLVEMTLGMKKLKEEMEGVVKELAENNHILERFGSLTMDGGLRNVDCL
How it was run: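 HEK293 cells grown in DMEM with 10% FBS at 37 °C, 5% CO2. NanoBRET assay run in dose–response per manufacturer's protocol with tracer K-5 at 0.5 μM. SEM calculated for assays run more than once.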

[6] = molecular target: MAP/microtubule affinity-regulating kinase 3 (Homo sapiens, UniProt P27448); test: Displacement of tracer K9 from NLuc fused MARK3 (unknown origin) expressed in HEK293 cells by NanoBRET assay; format: cell-based
Sequence of MAP/microtubule affinity-regulating kinase 3 (P27448 whole entry, the tested form may be a part): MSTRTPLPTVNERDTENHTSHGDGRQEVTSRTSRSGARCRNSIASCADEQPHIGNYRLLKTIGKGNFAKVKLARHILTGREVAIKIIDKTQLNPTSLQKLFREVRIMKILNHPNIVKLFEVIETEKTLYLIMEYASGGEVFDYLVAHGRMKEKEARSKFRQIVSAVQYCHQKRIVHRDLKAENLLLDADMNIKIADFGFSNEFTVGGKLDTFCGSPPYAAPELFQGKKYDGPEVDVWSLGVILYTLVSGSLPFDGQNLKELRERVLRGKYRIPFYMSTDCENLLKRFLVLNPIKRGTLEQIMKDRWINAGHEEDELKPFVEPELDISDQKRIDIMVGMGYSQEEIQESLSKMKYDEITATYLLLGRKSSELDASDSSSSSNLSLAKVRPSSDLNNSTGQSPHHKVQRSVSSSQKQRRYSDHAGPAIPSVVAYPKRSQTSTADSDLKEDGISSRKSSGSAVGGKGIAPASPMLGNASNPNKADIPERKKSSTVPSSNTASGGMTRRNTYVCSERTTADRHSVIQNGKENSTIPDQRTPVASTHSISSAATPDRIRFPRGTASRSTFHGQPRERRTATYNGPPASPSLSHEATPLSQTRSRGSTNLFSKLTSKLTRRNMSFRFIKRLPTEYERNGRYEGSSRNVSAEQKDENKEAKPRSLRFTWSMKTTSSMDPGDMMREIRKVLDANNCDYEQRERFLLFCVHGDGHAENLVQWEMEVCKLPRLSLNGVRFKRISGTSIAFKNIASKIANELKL

[7] = molecular target: T3, Non-receptor tyrosine-protein kinase TYK2 (Homo sapiens, UniProt P29597); test: Inhibition of human TYK2 (875 to end residues) using GGMEDIYFEFMGGKKK as substrate measured after 40 mins in presence of [gamma33P]ATP by radiometric scintillation counting method; how it was run: as §1
T3 sequence (P29597 whole entry, the tested form may be a part): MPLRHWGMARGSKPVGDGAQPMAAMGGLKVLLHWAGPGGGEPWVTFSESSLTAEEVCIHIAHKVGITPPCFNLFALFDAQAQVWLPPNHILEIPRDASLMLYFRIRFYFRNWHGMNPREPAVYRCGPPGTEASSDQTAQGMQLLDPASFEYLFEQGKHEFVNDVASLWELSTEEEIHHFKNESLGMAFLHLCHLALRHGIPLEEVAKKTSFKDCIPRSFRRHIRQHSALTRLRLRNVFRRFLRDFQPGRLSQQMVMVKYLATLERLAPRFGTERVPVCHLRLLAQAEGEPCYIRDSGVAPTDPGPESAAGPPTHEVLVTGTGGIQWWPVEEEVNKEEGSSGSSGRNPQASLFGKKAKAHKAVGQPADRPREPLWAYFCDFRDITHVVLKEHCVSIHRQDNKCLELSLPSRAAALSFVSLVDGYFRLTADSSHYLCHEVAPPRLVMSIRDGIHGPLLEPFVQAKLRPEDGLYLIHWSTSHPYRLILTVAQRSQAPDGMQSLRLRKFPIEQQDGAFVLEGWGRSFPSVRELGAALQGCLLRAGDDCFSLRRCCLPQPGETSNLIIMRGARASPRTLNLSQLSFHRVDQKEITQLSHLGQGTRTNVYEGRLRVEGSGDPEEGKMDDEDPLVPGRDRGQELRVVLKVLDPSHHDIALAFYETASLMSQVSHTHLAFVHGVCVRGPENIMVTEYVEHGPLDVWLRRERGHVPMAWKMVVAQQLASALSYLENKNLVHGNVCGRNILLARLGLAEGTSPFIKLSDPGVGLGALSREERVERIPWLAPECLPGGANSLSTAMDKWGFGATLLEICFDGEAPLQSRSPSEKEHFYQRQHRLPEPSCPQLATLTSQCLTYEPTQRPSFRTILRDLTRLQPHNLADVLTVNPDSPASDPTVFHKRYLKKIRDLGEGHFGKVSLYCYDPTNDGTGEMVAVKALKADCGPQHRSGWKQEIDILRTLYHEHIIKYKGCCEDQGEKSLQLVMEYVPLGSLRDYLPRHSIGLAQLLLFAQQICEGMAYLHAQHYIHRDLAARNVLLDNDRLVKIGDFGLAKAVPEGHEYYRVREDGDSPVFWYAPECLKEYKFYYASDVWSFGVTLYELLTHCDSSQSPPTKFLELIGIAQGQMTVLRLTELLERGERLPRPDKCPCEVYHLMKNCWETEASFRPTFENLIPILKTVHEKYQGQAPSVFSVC

[8] = molecular target: T4, Serine/threonine-protein kinase 17A (Homo sapiens, UniProt Q9UEE5); test: Displacement of tracer K9 from NLuc fused DRAK1 (unknown origin) expressed in HEK293 cells by NanoBRET assay; format: cell-based
T4 sequence (Q9UEE5 whole entry): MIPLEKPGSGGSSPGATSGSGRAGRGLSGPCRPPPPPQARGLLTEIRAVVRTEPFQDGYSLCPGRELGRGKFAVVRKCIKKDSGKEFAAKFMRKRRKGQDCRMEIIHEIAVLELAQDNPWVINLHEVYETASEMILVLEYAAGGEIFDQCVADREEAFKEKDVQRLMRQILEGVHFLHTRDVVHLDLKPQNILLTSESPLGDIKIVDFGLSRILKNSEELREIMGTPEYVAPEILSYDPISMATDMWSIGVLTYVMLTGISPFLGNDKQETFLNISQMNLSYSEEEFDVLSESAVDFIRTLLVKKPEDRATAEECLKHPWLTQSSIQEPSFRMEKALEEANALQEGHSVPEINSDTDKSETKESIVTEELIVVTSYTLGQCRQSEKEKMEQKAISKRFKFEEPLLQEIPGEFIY

[9] = molecular target: Tyrosine-protein kinase JAK2 (Homo sapiens) (UniProt O60674); test: Inhibition of recombinant human JAK2 (808 to end residues) using KTFCGTPEYLAPEVRREPRILSEEEQEMFRDFDYIADWC as substrate at 1 uM incubated for 40 mins in presence of [gamma-33P-ATP] by radiometric scintillation assay relative to control
Sequence of Tyrosine-protein kinase JAK2 (Homo sapiens) (O60674 whole entry): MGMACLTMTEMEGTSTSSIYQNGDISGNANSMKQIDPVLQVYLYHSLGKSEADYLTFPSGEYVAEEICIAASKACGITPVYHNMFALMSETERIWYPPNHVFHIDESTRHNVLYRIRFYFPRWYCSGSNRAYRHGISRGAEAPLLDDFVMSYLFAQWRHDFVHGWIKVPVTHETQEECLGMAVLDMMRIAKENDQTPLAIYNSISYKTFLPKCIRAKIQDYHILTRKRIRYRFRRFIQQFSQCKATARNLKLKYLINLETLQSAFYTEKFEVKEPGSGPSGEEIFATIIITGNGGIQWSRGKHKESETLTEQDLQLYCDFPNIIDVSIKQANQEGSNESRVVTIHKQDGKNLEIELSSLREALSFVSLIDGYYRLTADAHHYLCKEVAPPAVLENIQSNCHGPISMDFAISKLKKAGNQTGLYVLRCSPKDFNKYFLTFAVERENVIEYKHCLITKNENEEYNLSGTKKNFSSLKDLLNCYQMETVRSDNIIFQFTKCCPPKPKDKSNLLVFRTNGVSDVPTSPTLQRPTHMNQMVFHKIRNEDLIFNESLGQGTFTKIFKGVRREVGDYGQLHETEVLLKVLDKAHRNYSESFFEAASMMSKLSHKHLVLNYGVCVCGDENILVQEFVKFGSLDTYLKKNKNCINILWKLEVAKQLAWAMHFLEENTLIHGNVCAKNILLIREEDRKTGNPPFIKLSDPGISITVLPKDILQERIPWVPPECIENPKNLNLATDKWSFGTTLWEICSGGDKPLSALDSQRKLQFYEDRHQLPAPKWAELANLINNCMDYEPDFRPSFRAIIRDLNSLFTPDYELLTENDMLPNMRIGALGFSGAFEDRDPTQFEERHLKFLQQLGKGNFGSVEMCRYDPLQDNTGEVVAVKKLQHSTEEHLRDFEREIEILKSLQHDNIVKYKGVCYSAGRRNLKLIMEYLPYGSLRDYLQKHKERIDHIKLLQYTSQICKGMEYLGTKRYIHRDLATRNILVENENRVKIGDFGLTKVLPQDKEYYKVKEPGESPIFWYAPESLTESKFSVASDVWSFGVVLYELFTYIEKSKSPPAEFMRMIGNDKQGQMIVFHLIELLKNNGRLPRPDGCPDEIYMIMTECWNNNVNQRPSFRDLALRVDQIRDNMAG
How it was run: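 Eurofins radiometric kinase assay with ATP at Km for each kinase. Compound was tested at a single 1 μM concentration in duplicate, and the result is reported as percent of control.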

[10] = molecular target: T5, MAP/microtubule affinity-regulating kinase 4 (Homo sapiens, UniProt Q96L34); test: Displacement of tracer K5 from NLuc fused MARK4 (unknown origin) expressed in HEK293 cells by NanoBRET assay; format: cell-based
T5 sequence (Q96L34 whole entry): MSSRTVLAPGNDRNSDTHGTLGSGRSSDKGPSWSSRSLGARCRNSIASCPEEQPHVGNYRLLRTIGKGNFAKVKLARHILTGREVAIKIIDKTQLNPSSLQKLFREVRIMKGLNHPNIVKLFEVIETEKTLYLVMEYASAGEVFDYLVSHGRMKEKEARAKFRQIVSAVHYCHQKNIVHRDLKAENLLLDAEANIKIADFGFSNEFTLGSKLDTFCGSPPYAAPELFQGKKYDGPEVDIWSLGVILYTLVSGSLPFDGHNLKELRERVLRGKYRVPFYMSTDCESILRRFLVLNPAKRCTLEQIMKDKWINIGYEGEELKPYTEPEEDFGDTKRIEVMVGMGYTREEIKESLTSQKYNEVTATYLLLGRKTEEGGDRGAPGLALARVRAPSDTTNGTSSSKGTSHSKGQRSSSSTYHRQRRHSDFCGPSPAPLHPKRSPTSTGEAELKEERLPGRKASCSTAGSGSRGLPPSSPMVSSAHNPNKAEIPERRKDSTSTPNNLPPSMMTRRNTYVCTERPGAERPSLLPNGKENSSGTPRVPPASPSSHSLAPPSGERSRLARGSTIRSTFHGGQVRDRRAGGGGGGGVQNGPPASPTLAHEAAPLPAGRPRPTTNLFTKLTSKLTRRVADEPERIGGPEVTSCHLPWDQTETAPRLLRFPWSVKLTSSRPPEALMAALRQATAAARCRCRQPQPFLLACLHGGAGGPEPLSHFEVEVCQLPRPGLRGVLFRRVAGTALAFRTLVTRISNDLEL

[11] = Effective permeability in PBS at 7.4 incubated for 5 hrs by PAMPA analysis; format: ADME; details: pH 7.4, 5 h
How it was run: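 PAMPA: DMSO stocks were diluted in PBS pH 7.4 and placed in the donor compartment, with PBS pH 7.4 in the acceptor, for 5 h. Both compartments were quantified by CLND against a calibration curve, with background nitrogen correction. Effective permeability was calculated from donor and acceptor concentrations using measured rather than assumed solubility.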

[12] = molecular target: T1, Macrophage colony-stimulating factor 1 receptor; test: Inhibition of recombinant human FMS (538 to end residues) using KKKSPGEYVNIEFG as substrate measured after 40 mins in presence of [gamma33P]ATP by radiometric scintillation counting method; how it was run: as §2
[13] = molecular target: T3, Non-receptor tyrosine-protein kinase TYK2; test: Inhibition of NanoLuc-fused TYK2 (unknown origin) expressed in HEK293 cells incubated for 2 hrs by NanoBRET assay; format: cell-based
How it was run: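 Cellular NanoBRET target-engagement assays were run by Carna Biosciences to the manufacturer's protocol. Dose–response was in singlicate, with compounds tested at concentrations up to 10 μM.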

[14] = molecular target: MAP kinase-interacting serine/threonine-protein kinase 2 (Homo sapiens, UniProt Q9HBH9); test: Inhibition of full length recombinant human MKNK2 using myelin basic protein as substrate incubated for 40 mins in presence of [gamma-33P-ATP] by radiometric scintillation assay; how it was run: as §2
Sequence of MAP kinase-interacting serine/threonine-protein kinase 2 (Q9HBH9 whole entry, the tested form may be a part): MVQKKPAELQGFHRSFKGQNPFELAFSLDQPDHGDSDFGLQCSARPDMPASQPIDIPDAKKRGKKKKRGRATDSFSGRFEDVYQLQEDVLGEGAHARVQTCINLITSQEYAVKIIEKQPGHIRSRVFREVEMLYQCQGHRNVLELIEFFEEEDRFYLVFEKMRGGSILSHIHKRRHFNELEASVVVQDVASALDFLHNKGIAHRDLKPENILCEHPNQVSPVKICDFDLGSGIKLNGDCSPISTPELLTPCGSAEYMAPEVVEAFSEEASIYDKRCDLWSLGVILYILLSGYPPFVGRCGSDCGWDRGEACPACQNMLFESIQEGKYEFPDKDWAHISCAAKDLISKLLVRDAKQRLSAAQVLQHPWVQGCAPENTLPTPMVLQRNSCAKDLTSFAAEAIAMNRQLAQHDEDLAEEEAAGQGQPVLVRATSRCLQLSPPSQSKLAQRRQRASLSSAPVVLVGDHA

[15] = molecular target: Death-associated protein kinase 3 (Homo sapiens, UniProt O43293); test: Inhibition of recombinant human ZIPK (1 to 290 residues) using KKLNRTLSFAEPG as substrate measured after 40 mins in presence of [gamma33P]ATP by radiometric scintillation counting method; how it was run: as §1
Sequence of Death-associated protein kinase 3 (O43293 whole entry, the tested form may be a part): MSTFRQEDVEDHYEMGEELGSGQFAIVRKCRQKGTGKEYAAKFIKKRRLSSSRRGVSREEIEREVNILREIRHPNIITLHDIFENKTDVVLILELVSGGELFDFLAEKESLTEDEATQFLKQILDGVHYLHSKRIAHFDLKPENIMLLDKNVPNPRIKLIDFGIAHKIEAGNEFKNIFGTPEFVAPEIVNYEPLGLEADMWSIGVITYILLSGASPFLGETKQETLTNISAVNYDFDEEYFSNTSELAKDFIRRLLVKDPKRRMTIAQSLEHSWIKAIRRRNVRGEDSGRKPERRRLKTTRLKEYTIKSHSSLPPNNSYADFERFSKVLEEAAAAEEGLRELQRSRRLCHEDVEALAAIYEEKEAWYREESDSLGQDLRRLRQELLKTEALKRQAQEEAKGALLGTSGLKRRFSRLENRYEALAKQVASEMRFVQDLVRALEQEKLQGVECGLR

[16] = molecular target: T6, Inhibitor of nuclear factor kappa-B kinase subunit epsilon (Homo sapiens, UniProt Q14164); test: Inhibition of full length recombinant human IKKepsilon using casein as substrate incubated for 40 mins in presence of [gamma-33P-ATP] by radiometric scintillation assay; how it was run: as §2
T6 sequence (Q14164 whole entry): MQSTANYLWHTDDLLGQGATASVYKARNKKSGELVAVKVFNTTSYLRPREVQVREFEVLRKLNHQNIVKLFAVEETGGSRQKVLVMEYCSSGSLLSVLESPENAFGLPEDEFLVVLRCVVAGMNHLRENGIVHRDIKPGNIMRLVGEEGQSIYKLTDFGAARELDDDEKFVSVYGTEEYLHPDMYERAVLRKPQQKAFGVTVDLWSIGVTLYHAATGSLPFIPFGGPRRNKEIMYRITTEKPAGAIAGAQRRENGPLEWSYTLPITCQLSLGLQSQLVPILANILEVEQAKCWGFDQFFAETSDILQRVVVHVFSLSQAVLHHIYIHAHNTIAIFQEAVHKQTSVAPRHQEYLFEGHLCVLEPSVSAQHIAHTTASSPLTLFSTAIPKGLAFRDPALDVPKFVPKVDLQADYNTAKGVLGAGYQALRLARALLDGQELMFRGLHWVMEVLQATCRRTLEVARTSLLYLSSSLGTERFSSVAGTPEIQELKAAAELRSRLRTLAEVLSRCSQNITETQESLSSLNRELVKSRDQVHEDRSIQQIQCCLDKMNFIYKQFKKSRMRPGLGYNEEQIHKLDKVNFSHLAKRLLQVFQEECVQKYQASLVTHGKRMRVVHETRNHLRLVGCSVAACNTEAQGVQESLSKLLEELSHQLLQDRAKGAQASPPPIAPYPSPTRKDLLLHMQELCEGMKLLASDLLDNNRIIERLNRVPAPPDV

SMILES	pIC50 [1]	Kinetic solubility [2]	pIC50 [3]	pIC50 [4]	pIC50 [5]	pIC50 [6]	pIC50 [7]	pIC50 [8]	% control [9]	pIC50 [10]	Peff [11]	pIC50 [12]	pIC50 [13]	Kinetic_solubility [2]	pIC50 [14]	pIC50 [15]	pIC50 [16]	Peff ([11]; BLD = below limit of detection)
NS(=O)(=O)c1ccc(CNc2ccnc(Nc3cccc(CN4CCOCC4)c3)n2)cc1	< 5.00	176 µM	5.56	5.30	< 5.00	< 5.00	6.56	< 5.00	54%	< 5.00	4.56 10^-7 cm/s	7.04	< 5.00					
Cc1nn(CC(F)(F)F)cc1Nc1ncc(Br)c(NCc2ccc(S(N)(=O)=O)cc2)n1			7.43	< 5.00	6.47	< 5.00		< 5.00		< 5.00				176.9 µM	5.86	< 5.00	6.26	Bld
